Laboratory results from PubChem BioAssay AID488910 (Broad Institute, 2010).
About 25 (0.1%) of roughly 20,000 compounds were called active. Only a selection was taken, and actives are over-represented in it overall. Unmarked numbers belong to inactive results.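 The calls were made as follows: active = mean replicate protection from cytokine-induced ATP loss at least 50% and at least 75% of replicates each reaching 50%; inconclusive = meets only one of the two criteria, mean or replicate share; inactive = fails both the mean and replicate share criteria.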

assay: preservation of ATP in cytokine-treated beta cells – cell-based, ATP luminescence, single point, primary screen (AID 488910); details: INS-1E cytokine-induced death, 48 h, at 10 µM, active compounds read high, normalised: neutral wells 0, positive control 100
In short: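 Test system: INS-1E rat cells | Quantity: 8000 cells per well | Medium: Phenol-red-free RPMI with 5% fetal bovine serum | Reagent: Cytokine cocktail of IFN-γ, TNF-α and IL-1β | Doses: One compound concentration, pin transfer | Timing: 48 h co-treatment, 10 min post-lysis read | Technique: Luminescent ATP assay (CellTiter-Glo)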

Point of comparison: `COc1ccc(NC(=O)N(C)C[C@H]2Oc3ccc(NC(=O)Cc4cn(C)c5ccccc45)cc3CC(=O)N([C@@H](C)CO)C[C@H]2C)cc1`, protection from cytokine-induced ATP loss 13.3%. Against it:
- C[C@H](CO)N1C[C@H](C)[C@H](CN(C)C(=O)Nc2ccc(F)cc2)Oc2c(NC(=O)c3cnccn3)cccc2C1=O — lower, 8.13%
- C[C@@H]1CCCCO[C@H](CN(C)C(=O)c2ccccc2)[C@@H](C)CN([C@H](C)CO)C(=O)c2cc(NC(=O)Nc3cccc4ccccc34)ccc2O1 — lower, -1.39%
- C[C@@H]1CCCCO[C@H](CN(C)S(=O)(=O)c2ccccc2)[C@@H](C)CN([C@H](C)CO)C(=O)c2cc(NC(=O)Nc3ccc(F)cc3)ccc2O1 — lower, -6.46%
- CC(C)NC(=O)N(C)C[C@H]1Oc2ccc(NC(=O)Cn3cnnn3)cc2CC(=O)N([C@H](C)CO)C[C@H]1C — lower, -1.35%
- Cc1noc(C)c1NC(=O)Nc1ccc2c(c1)C(=O)N([C@H](C)CO)C[C@H](C)[C@H](CN(C)Cc1ccc(Oc3ccccc3)cc1)O2 — lower, -15.9%
- C[C@H](CO)N1C[C@H](C)[C@H](CN(C)S(C)(=O)=O)Oc2ccc(NC(=O)Nc3ccc(F)cc3)cc2C1=O — lower, 2.55%
- CC(C)NC(=O)N(C)C[C@@H]1Oc2c(cccc2N(C)C)C(=O)N([C@@H](C)CO)C[C@H]1C — lower, 10.2%
- C[C@@H]1CN([C@H](C)CO)C(=O)c2cccc(NS(=O)(=O)c3ccc(F)cc3)c2O[C@@H]1CN(C)C(=O)Nc1ccc(C(F)(F)F)cc1 — lower, -38%
- Cc1ccc(S(=O)(=O)N(C)C[C@@H]2Oc3c(NC(=O)c4ccncc4)cccc3C(=O)N([C@@H](C)CO)C[C@@H]2C)cc1 — lower, 11.7%
- COc1ccc(NC(=O)N(C)C[C@H]2Oc3c(NC(=O)Nc4cccc5ccccc45)cccc3C(=O)N([C@H](C)CO)C[C@@H]2C)cc1 — lower, -0.252%
- COc1cc(Br)cc(/C=N/NC(=O)c2ccccn2)c1O — lower, -83.9%
- C[C@@H]1CCCCO[C@H](CN(C)CC2CC2)[C@@H](C)CN([C@H](C)CO)C(=O)c2cc(NC(=O)Cc3ccccc3)ccc2O1 — lower, -0.194%
- COc1ccc(NC(=O)N(C)C[C@H]2Oc3ccc(NC(=O)Nc4ccc5c(c4)OCO5)cc3C(=O)N([C@H](C)CO)C[C@H]2C)cc1 — lower, 3.2%
- Cc1ccc(S(=O)(=O)Nc2ccc3c(c2)C(=O)N([C@H](C)CO)C[C@H](C)[C@H](CN(C)Cc2ccccc2)OCCCC[C@@H](C)O3)cc1 — lower, -2.3%
- CC(C)NC(=O)N(C)C[C@H]1Oc2c(NS(C)(=O)=O)cccc2C(=O)N([C@@H](C)CO)C[C@H]1C — lower, 12.8%
- C[C@H]1CN([C@@H](C)CO)C(=O)c2cc(NC(=O)Cn3cnnn3)ccc2O[C@@H]1CN(C)C(=O)Nc1ccccc1 — lower, 2.24%
- Cc1ccc(S(=O)(=O)N(C)C[C@@H]2Oc3ccc(NC(=O)Nc4ccc5c(c4)OCO5)cc3C(=O)N([C@@H](C)CO)C[C@@H]2C)cc1 — higher, 20.1%
- O=C(O)CCCCCCC(=O)N/N=C/c1ccncc1Br — lower, 6.66%
- C[C@H]1CN([C@@H](C)CO)C(=O)c2cccc(NC(=O)C3CCCCC3)c2O[C@H]1CN(C)C(=O)NC1CCCCC1 — lower, 6.52%
- Cc1noc(C)c1NC(=O)N(C)C[C@H]1Oc2ccc(NC(=O)C3CCCCC3)cc2CC(=O)N([C@@H](C)CO)C[C@H]1C — lower, 4.09%
- Cc1ccc(S(=O)(=O)N(C)C[C@@H]2OCCCC[C@@H](C)Oc3ccc(NS(=O)(=O)c4ccccc4)cc3C(=O)N([C@H](C)CO)C[C@@H]2C)cc1 — lower, -4.67%
- Cc1ccc(S(=O)(=O)Nc2ccc3c(c2)C(=O)N([C@H](C)CO)C[C@H](C)[C@H](CN(C)Cc2ccc(C(=O)Nc4ccccc4N)cc2)OCCCC[C@@H](C)O3)cc1 — lower, 1.83%
- C[C@H]1CN([C@@H](C)CO)C(=O)c2cc(NS(=O)(=O)c3ccc(Cl)cc3)ccc2O[C@H]1CN(C)Cc1ccc(Oc2ccccc2)cc1 — lower, -11.4%
- C[C@@H]1CCCCO[C@@H](CN(C)C(=O)CCCN(C)C)[C@@H](C)CN([C@H](C)CO)C(=O)c2cc(NC(=O)Nc3ccc(F)cc3)ccc2O1 — lower, 9.84%
- C[C@H](CO)N1C[C@H](C)[C@H](CN(C)Cc2ccncc2)Oc2ccc(NC(=O)C3CCCCC3)cc2CC1=O — lower, -9.96%
- COc1ccc(NC(=O)N(C)C[C@H]2Oc3c(NC(=O)C4CC4)cccc3C(=O)N([C@@H](C)CO)C[C@@H]2C)cc1 — lower, -1.85%
- C[C@@H]1CN([C@H](C)CO)C(=O)c2cccc(NC(=O)c3cnccn3)c2O[C@@H]1CN(C)Cc1ccncc1 — lower, 3.26%
- C[C@@H]1CN([C@H](C)CO)C(=O)c2cc(NC(=O)CCCCCC(=O)Nc3ccccc3N)ccc2O[C@H]1CN(C)C(=O)Nc1ccc(C(F)(F)F)cc1 — lower, 1.3%
- C[C@@H]1CN([C@H](C)CO)C(=O)Cc2cc(NC(=O)CCN3CCOCC3)ccc2O[C@@H]1CN(C)S(C)(=O)=O — lower, 3.88%
- Cc1ccc(S(=O)(=O)N(C)C[C@H]2Oc3ccc(NS(=O)(=O)c4ccccc4)cc3CC(=O)N([C@@H](C)CO)C[C@H]2C)cc1 — lower, -6.07%
- C[C@@H]1CN([C@H](C)CO)C(=O)c2cccc(NC(=O)C3CCCCC3)c2O[C@@H]1CN(C)C(=O)NC1CCCCC1 — lower, 6.03%
- C[C@H](CO)N1C[C@H](C)[C@H](CN(C)Cc2ccc3c(c2)OCO3)Oc2c(NC(=O)NC3CCCCC3)cccc2C1=O — lower, -16.1%
- CNC[C@@H]1Oc2ccc(NS(=O)(=O)c3c(C)noc3C)cc2CC(=O)N([C@@H](C)CO)C[C@@H]1C — lower, 0.843%
- CC(C)NC(=O)Nc1ccc2c(c1)C(=O)N([C@H](C)CO)C[C@H](C)[C@@H](CN(C)S(C)(=O)=O)OCCCC[C@@H](C)O2 — lower, 1.03%
- C[C@@H]1CN([C@@H](C)CO)C(=O)Cc2cc(NC(=O)C3CCCCC3)ccc2O[C@@H]1CN(C)C(=O)Nc1ccc(C(F)(F)F)cc1 — lower, -12.7%
- Cc1ccc(S(=O)(=O)N(C)C[C@@H]2Oc3c(NS(=O)(=O)c4ccc(F)cc4)cccc3C(=O)N([C@@H](C)CO)C[C@H]2C)cc1 — higher, 15.4%
- Cc1noc(C)c1NC(=O)Nc1ccc2c(c1)C(=O)N([C@H](C)CO)C[C@@H](C)[C@@H](CN(C)Cc1ccccc1)O2 — lower, 2.87%
- C[C@@H]1CCCCO[C@@H](CN(C)CC2CC2)[C@@H](C)CN([C@H](C)CO)C(=O)c2cc(NC(=O)Nc3cccc4ccccc34)ccc2O1 — lower, -7.95%
- Cc1cccc(CN(C)C[C@H]2OCc3cn(nn3)CCCC(=O)N([C@@H](C)CO)C[C@H]2C)c1 — lower, -2.7%
- Cc1ccc(S(=O)(=O)N(C)C[C@@H]2Oc3ccc(NC(=O)c4ccncc4)cc3CC(=O)N([C@H](C)CO)C[C@H]2C)cc1 — lower, -0.881%
- COc1cc(/C=C/C=N/NC(=O)CCCCCC(=O)Nc2ccccc2O)ccc1O — lower, -1.89%
- CC(C)NC(=O)N(C)C[C@H]1Oc2c(NC(=O)Nc3ccc(F)cc3)cccc2C(=O)N([C@@H](C)CO)C[C@@H]1C — lower, 12.3%
- COc1ccc(S(=O)(=O)Nc2ccc3c(c2)CC(=O)N([C@@H](C)CO)C[C@@H](C)[C@@H](CN(C)C(=O)Nc2c(C)noc2C)O3)cc1 — lower, 9.17%
- COc1ccc(NC(=O)Nc2ccc3c(c2)C(=O)N([C@H](C)CO)C[C@H](C)[C@@H](CN(C)C(=O)NC2CCCCC2)OCCCC[C@@H](C)O3)cc1 — higher, 14.1%
- C[C@H]1CN([C@@H](C)CO)C(=O)c2cc(NC(=O)C3CCCCC3)ccc2O[C@H]1CN(C)S(=O)(=O)c1cn(C)cn1 — lower, 2.64%
- C[C@H]1CN([C@@H](C)CO)C(=O)c2cccc(NC(=O)Nc3ccccc3)c2O[C@H]1CN(C)S(=O)(=O)c1ccc(Cl)cc1 — lower, -12.7%
- C[C@@H]1CN([C@H](C)CO)C(=O)Cc2cc(NC(=O)Nc3ccc(C(F)(F)F)cc3)ccc2O[C@@H]1CN(C)S(=O)(=O)c1ccccc1 — lower, -5.63%
- C[C@H](CO)N1C[C@H](C)[C@H](CN(C)C(=O)Nc2ccc(C(F)(F)F)cc2)Oc2ccc(NS(=O)(=O)c3cn(C)cn3)cc2CC1=O — higher, 19%
- C[C@@H]1CN([C@@H](C)CO)C(=O)Cc2cc(NS(=O)(=O)c3cccs3)ccc2O[C@@H]1CN(C)C(=O)Nc1ccc(C(F)(F)F)cc1 — lower, -9.39%
- O=C(N/N=C/c1ccc(Oc2ccccc2)cc1)c1ccccn1 — lower, 4.62%
- CC(C)NC(=O)Nc1cccc2c1O[C@@H](CN(C)Cc1ccc(C(=O)O)cc1)[C@@H](C)CN([C@H](C)CO)C2=O — lower, 5.94%
- C[C@H]1CN([C@@H](C)CO)C(=O)c2cccc(NC(=O)C3CCOCC3)c2O[C@H]1CN(C)S(C)(=O)=O — lower, 10.3%
- COc1ccc(S(=O)(=O)N(C)C[C@H]2Oc3ccc(NC(=O)Nc4c(C)noc4C)cc3CC(=O)N([C@@H](C)CO)C[C@H]2C)cc1 — lower, 6.69%
- Cc1noc(C)c1NC(=O)N(C)C[C@@H]1Oc2ccc(NS(C)(=O)=O)cc2C(=O)N([C@@H](C)CO)C[C@@H]1C — lower, 1.81%
- Cc1noc(C)c1S(=O)(=O)Nc1ccc2c(c1)CC(=O)N([C@H](C)CO)C[C@H](C)[C@H](CN(C)S(=O)(=O)c1cn(C)cn1)O2 — higher, 15.3%
